Where a SMILES comes first, the peptide text is derived from it. Bridges are numbered along the chain shown (N, C = ends). [ ]: non-standard residue; d: D form. The star is where a group is joined. X1 = CC[C@H](C)CCCCC(=O)*; βNA = c1ccc2cc(N*)ccc2c1; Dab = NCC[C@H](N)C(=O)O
Columns and labels:
[1] = system: Salmonella typhimurium; assay: Potentiation of erythromycin-induced antibacterial activity against Salmonella enterica subsp. enterica serovar Typhimurium BN10055 assessed as ratio of the erythromycin alone MIC to erythromycin MIC in presence of MIC/4 level of compound incubated for 18 hrs; type: functional
Outline: (§1)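 Broth microdilution in MH broth, 10^5 CFU inoculum, two-fold antibiotic dilutions, with or without compound at MIC/4. MIC is the lowest concentration with no visible growth after 18 h at 37°C. Gain is antibiotic MIC alone divided by MIC with compound. MICs repeated in at least three independent experiments; up to 5% DMSO.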

[2] = system: Salmonella typhimurium; assay: Potentiation of chloramphenicol-induced antibacterial activity against Salmonella enterica subsp. enterica serovar Typhimurium BN10055 assessed as ratio of the chloramphenicol alone MIC to […] in presence of MIC/4 level of compound incubated for 18 hrs; type: functional; outline: as §1
[3] = system: Klebsiella aerogenes; assay: Potentiation of erythromycin-induced antibacterial activity against Enterobacter aerogenes Ea289 assessed as ratio of the erythromycin alone MIC to erythromycin MIC in presence of MIC/4 level of compound incubated for 18 hrs
[4] = Toxicity in CHO cells assessed as reduction in cell viability incubated for 24 hrs by WST1 assay; type: cell-based; conditions: Chinese hamster (Cricetulus griseus)
Outline: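 CHO-K1 cells in McCoy's 5A with 10% FCS, exposed in triplicate to 30–1200 μM compound for 24 h at 37°C. After PBS washes, 30 min in medium with 10% WST-1; absorbance at 450 nm. IC50 is the concentration giving 50% loss of viable cells.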

[5] = system: Klebsiella aerogenes; assay: Potentiation of nalidixic acid-induced antibacterial activity against Enterobacter aerogenes Ea289 assessed as ratio of the nalidixic acid alone MIC to nalidixic acid MIC in presence of MIC/4 level of compound incubated for 18 hrs
[6] = system: Klebsiella aerogenes; assay: Potentiation of doxycycline-induced antibacterial activity against Enterobacter aerogenes Ea289 assessed as ratio of the doxycycline alone MIC to doxycycline MIC in presence of MIC/4 level of compound incubated for 18 hrs; type: functional; outline: as §1
[7] = system: Salmonella typhimurium; assay: Potentiation of doxycycline-induced antibacterial activity against Salmonella enterica subsp. enterica serovar Typhimurium BN10055 assessed as ratio of the doxycycline alone MIC to doxycycline MIC in presence of MIC/4 level of compound incubated for 18 hrs; type: functional; outline: as §1
[8] = system: Klebsiella aerogenes; assay: Potentiation of chloramphenicol-induced antibacterial activity against Enterobacter aerogenes Ea289 assessed as ratio of the chloramphenicol alone MIC to […] in presence of MIC/4 level of compound incubated for 18 hrs; type: functional; outline: as §1
[9] = system: Salmonella typhimurium; assay: Potentiation of nalidixic acid-induced antibacterial activity against Salmonella enterica subsp. enterica serovar Typhimurium BN10055 assessed as ratio of the nalidixic acid alone MIC to […] in presence of MIC/4 level of compound incubated for 18 hrs; type: functional; outline: as §1
[10] = system: Klebsiella aerogenes; assay: Inhibition of AcrAB-TolC in Enterobacter aerogenes Ea289 assessed as retention of 1,2'diNA dye within bacterial membranes at 100 uM relative to control; parameters: scale not given: the % may be the effect or the level left
Outline: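 Stationary-phase cells at OD600 0.25 in potassium phosphate buffer pH 7.0 with CCCP 5 µM, loaded overnight with 1,2'-diNA 32 µM at 37°C, washed, compound added at 100 µM. Glucose 50 mM added at 300 s to energize efflux. Fluorescence (ex 370/em 420 nm) read every 30 s at 37°C; PAβN 100 µM as reference.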

[11] = Toxicity index, ratio of IC50 for toxicity in CHO cells to concentration of test compound causing at least 8 times decrease of MIC of almost 3 antibiotics (chloramphenicol/nalidixic acid/doxycycline/erythromycin ) against Enterobacter aerogenes Ea289; type: cell-based; conditions: hamster, pooled result: one value given for 2 cell lines, strains, targets or settings
[12] = system: Klebsiella aerogenes; assay: Potentiation of chloramphenicol-induced antibacterial activity against Enterobacter aerogenes Ea289 assessed as efficiency index by measuring sum of gain factor for each test compound reported for chloramphenicol/nalidixic acid/doxycycline/erythromycin and divided by concentration of test compound; type: functional; conditions: pooled result: one value given for 2 cell lines, strains, targets or settings
Outline: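 Gain factors (antibiotic MIC alone / MIC with compound at MIC/4; broth dilution, 18 h, 37°C) for erythromycin, doxycycline, nalidixic acid and chloramphenicol are summed, then divided by the compound concentration used in the assay.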

[13] = system: Klebsiella aerogenes; assay: Induction of cell transmembrane potential disruption in Enterobacter aerogenes Ea289 assessed as membrane potential by measuring fluorescence level at 100 uM by [DiSC3(5)] based assay (reference value: 0.2%)

Structure (SMILES) | Ratio [1] | Ratio [2] | Ratio [3] | IC50 at 24 h [4] [µM] | Ratio [5] | Ratio [6] | Ratio [7] | Ratio [8] | Ratio [9] | Activity [10] [%] | selectivity ratio [11] | Activity_index [12] | Activity [13] [%]
CC(C)=CCCC(C)=CCNCCCN1CCCC1 | 1 | 2 | 1 | > 150 | 2 | 2 | 2 | 1 | 4 | – | – | – | –
CC(C)=CCC/C(C)=C\CCC(C)=CCNCCCN1CCOCC1 | 4 | 8 | 16 | 57.6 | 8 | 32 | 16 | 8 | 32 | – | – | – | –
N=C(N)NCCC[C@H](NC(=O)[C@@H](N)Cc1ccccc1)C(=O)Nc1ccc2ccccc2c1 [PABETAN] (H-Phe-Arg-βNA) | 8 | 8 | 8 | – | 8 | 16 | 16 | 16 | 64 | 25 | – | – | –
CC(C)=CCC/C(C)=C\CCC(C)=CCNCCNCCNCCNCCN | 1 | 8 | 8 | 43.5 | 16 | 32 | 4 | 8 | 16 | – | 5.37 | 1.49 | –
CC(C)=CCC/C(C)=C\CCC(C)=CCNCCCCN | 4 | 8 | 256 | 18.1 | 16 | 64 | 16 | 16 | 64 | – | – | – | –
CC(C)=CCC/C(C)=C\CCC(C)=CCNCCCOCCCCOCCCN | 4 | 4 | 2 | > 150 | 2 | 8 | 8 | 4 | 16 | – | – | – | –
CC(C)=CCCC(C)=CCNCCCN(C)CCCN | – | 16 | 32 | > 150 | 8 | 16 | 16 | 16 | 32 | – | 0.06 | 0.01 | –
CC(C)=CCC/C(C)=C\CCC(C)=CCNCCCN1CCCC1 | 16 | 16 | 64 | 85.3 | 16 | 32 | 32 | 16 | 128 | – | – | – | –
CC[C@H](C)CCCCC(=O)N[C@@H](CCN)C(=O)N[C@H](C(=O)N[C@@H](CCN)C(=O)N[C@H]1CCNC(=O)[C@H]([C@@H](C)O)NC(=O)[C@H](CCN)NC(=O)[C@H](CCN)NC(=O)[C@H](CC(C)C)NC(=O)[C@@H](Cc2ccccc2)NC(=O)[C@H](CCN)NC1=O)[C@@H](C)O (X1-[Dab]T[Dab][Dab][Dab][dF]L[Dab][Dab]T; lactam 4-C) | – | – | – | – | – | – | – | – | – | – | – | – | 14
CC(C)=CCC/C(C)=C\CCC(C)=CCNCCCNCCCN | 8 | 8 | 64 | 30.2 | 8 | 32 | 32 | 8 | 64 | – | 3.86 | 3.58 | –
CC(C)=CCC/C(C)=C\CCC(C)=CCNCCCCCN | 2 | 8 | 32 | 38.4 | 8 | 64 | 16 | 16 | 16 | – | – | – | –
CC(C)=CCC/C(C)=C\CCC(C)=CCNCCCN | 64 | 32 | 256 | 32.1 | 16 | 64 | 32 | 16 | 128 | – | – | – | –
CC(C)=CCC/C(C)=C\CCC(C)=CCNCCCN1CCN(CCCN)CC1 | 4 | 8 | 128 | 33.8 | 32 | 128 | 32 | 8 | 64 | – | – | – | –
CC(C)=CCC/C(C)=C\CCC(C)=CCNCCCN(C)CCCN | 8 | 16 | 128 | 10.5 | 32 | 64 | 64 | 8 | 128 | – | 1.34 | 7.17 | –
CC(C)=CCC/C(C)=C\CCC(C)=CCNCCN | 32 | 8 | 128 | 32.3 | 8 | 8 | 32 | 4 | 64 | – | – | – | –
CC(C)=CCCC(C)=CCNCCN | 1 | 8 | 4 | 36.2 | 4 | 32 | 16 | 4 | 16 | – | – | – | –
CC(C)=CCCC(C)=CCNCCCN1CCOCC1 | 1 | 2 | 1 | > 150 | 1 | 2 | 2 | 1 | 1 | – | – | – | –
CC(C)=CCC/C(C)=C\CCC(C)=CCNCCCNCCCCNCCCN | – | 32 | 8 | 143 | 32 | 16 | 8 | 16 | 64 | – | 9.15 | 1.61 | –
CC(C)=CCC/C(C)=C\CCC(C)=CCNCCCN(CCCN)CCCN | 1 | 16 | 4 | > 150 | 16 | 16 | 8 | 32 | 128 | – | 19.2 | 3.54 | –
CC(C)=CCCC(C)=CCNCCCN1CCCC1=O | 1 | 1 | 2 | > 150 | 1 | 2 | 1 | 1 | 1 | – | – | – | –
CC(C)=CCCC(C)=CCNCCCN | – | 8 | 32 | > 150 | 8 | 16 | 16 | 8 | 32 | – | – | – | –
CC(C)=CCCC(C)=CCNCCCNCCCCNCCCN | 2 | 16 | 4 | > 150 | 16 | 16 | 16 | 8 | 64 | – | 4.8 | 0.57 | –
CCN(CC)CCCNCCCNCC=C(C)CCC=C(C)C | 8 | 16 | 32 | 30.9 | 8 | 32 | 32 | 16 | 64 | – | 1.98 | 1.66 | –
